These results are taken from ChEMBL document CHEMBL1149155, “Development of a new radioligand, N-(5-fluoro-2-phenoxyphenyl)-N-(2-[18F]fluoroethyl-5-methoxybenzyl)acetamide, for pet imaging of peripheral benzodiazepine receptor in primate brain” (J Med Chem, 2004).

The target in data set [1] is GABA-A receptor; anion channel. Nature of the data set: In vitro inhibition of [11C]flumazenil binding to GABA-A central benzodiazepine receptor of rat brain. The gist of the method:
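Rat brain sagittal cryosections (20 μm, male Sprague-Dawley) preincubated 20 min at 25 °C in 50 mM Tris-HCl pH 7.4, then incubated 30 min at 37 °C with [11C]flumazenil (1 nM) and compound 0.1–1000 nM; nonspecific binding defined with 10 μM flumazenil. Cerebellum radioactivity read by imaging plate; probit-derived IC50 converted to Ki; n = 3.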

Data set [2] can be described thus: Partition coefficient of the compound. The conditions noted are these: octanol/water. It is filed as physicochemical. In a few lines: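 LogD measured by shake-flask partition between phosphate buffer (pH 7.4) and octanol; mean of n = 3.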
The target in data set [3] is Translocator protein (Rattus norvegicus, UniProt P16257). Nature of the data set: In vitro inhibition of [11C]2 binding to Peripheral benzodiazepine receptor (PBR) in rat brain. It is filed as tissue-based.
The species entered for data set [4] is Mus musculus. Nature of the data set: Compound was tested for radioactivity level in mice adrenal glands (Compound is radiolabeled). It is filed as ADME, organism-based, Adrenal gland. The conditions noted are these: in vivo. In a few lines:
(§1)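 Male ddY mice (30–40 g, 9 weeks) given 18F-ligand in saline (average 8 MBq) via tail vein; four per time point killed at 5, 15, 30, 60, 120 min. Brain, liver, lung, heart, kidney, adrenal, bone and blood weighed and gamma-counted; decay-corrected %ID/g wet tissue.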

Data set [5] is filed under the species Mus musculus. Kind of data set: Compound was tested for radioactivity level in mice kidney (Compound is radiolabeled). It is filed as ADME, organism-based. The conditions noted are these: in vivo. The gist of the method: as §1
Data set [6] is filed under the species Mus musculus. Nature of the data set: Compound was tested for radioactivity level in mice lungs (Compound is radiolabeled). Type of data set: ADME, organism-based. The conditions noted are these: in vivo. In a few lines: as §1
The species entered for data set [7] is Mus musculus. Kind of data set: Compound (0.09% dose/g) was tested for accumulation in mice bone (Compound is radiolabeled) after 120 min; No increase. It is filed as ADME, organism-based, Bone element. The conditions noted are these: in vivo, 2 h. In a few lines:
as §1

A short description of data set [8]: Half life was determined. Type of data set: ADME. The conditions noted are these: rat.
The species entered for data set [9] is Mus musculus. Nature of the data set: Compound was tested for radioactivity level in mice heart (Compound is radiolabeled). It is filed as ADME, organism-based. The conditions noted are these: in vivo. The gist of the method: as §1
Data set [10] deals with GABA-A receptor; anion channel. Nature of the data set: Inhibition of [11C]flumazenil binding to GABA-A central benzodiazepine receptor of monkey brain.
The target of data set [11] is Translocator protein (Homo sapiens, UniProt P30536). Kind of data set: Binding affinity for Peripheral benzodiazepine receptor compared to [11C]2 in monkey brain (No affinity). Also on record: species or system Cercopithecidae. The conditions noted are these: target entry is the homologue from another species.
Data set [12] is filed under the species Mus musculus. Kind of data set: Compound was tested for radioactivity level in mice brain (Compound is radiolabeled); 2.2-4.9% ID/g. It is filed as ADME, organism-based. The conditions noted are these: in vivo. The gist of the method: as §1
The species named for data set [13] is Mus musculus. Nature of the data set: Compound (0.31% dose/g) was tested for accumulation in mice bone (Compound is radiolabeled) after 30 min; Low increase. The conditions noted are these: in vivo, 0.5 h. It is filed as ADME, organism-based. In a few lines:
as §1

Sequence of Translocator protein (Rattus norvegicus, UniProt P16257) (P16257 whole entry, looked up): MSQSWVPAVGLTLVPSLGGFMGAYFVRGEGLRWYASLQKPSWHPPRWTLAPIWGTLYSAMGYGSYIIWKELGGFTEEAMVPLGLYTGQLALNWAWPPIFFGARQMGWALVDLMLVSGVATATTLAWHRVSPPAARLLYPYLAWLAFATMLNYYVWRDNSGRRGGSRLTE
Sequence of Translocator protein (Homo sapiens, UniProt P30536) (P30536 whole entry): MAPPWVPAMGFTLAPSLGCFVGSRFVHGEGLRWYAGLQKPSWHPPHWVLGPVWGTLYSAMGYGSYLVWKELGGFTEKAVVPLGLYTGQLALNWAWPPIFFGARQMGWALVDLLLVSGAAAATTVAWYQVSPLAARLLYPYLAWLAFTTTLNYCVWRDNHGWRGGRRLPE

On to `CCC(C)N(C)C(=O)c1cc2ccccc2c(-c2ccccc2Cl)n1` (stereo not drawn) [PK-11195], for which, in [1], the Ki – broadly, the dissociation constant of the complex between target and ligand, obtained from inhibition or displacement – was above 1000 nM. Also, the logD (commonly the decadic logarithm of the distribution of all forms, ionised or not, between an organic phase and buffer at a given pH) in [2] came to 2.78.

For `COc1ccc(OCI)c(CN(C(C)=O)c2cc(F)ccc2Oc2ccccc2)c1`, the Ki in [1] was above 1000 nM; on Translocator protein [3], 4.8 nM. The compound also yielded a pH-dependent lipophilicity (logD) in [2] of 4.02.

Take `COc1ccc(OCF)c(CN(C(C)=O)c2cc(F)ccc2Oc2ccccc2)c1`: the Radioactivity level in the data set listed under Mus musculus [4], in the data set listed under Mus musculus [5], in the data set filed under Mus musculus [6] and in the data set listed under Mus musculus [9] was above 5% throughout. Further, the Activity in the data set filed under Mus musculus [7] turned out to be 5.6%. For the same compound, in [8], the T1/2 amounted to 1.83 h. Further, the inhibition constant Ki in data set [1] was above 1000 nM; at Translocator protein [3] it was 0.17 nM. In [2], the pH-dependent lipophilicity (logD) was 3.7.

In the case of `COc1ccc(OC)c(CN(C(C)=O)c2cc(F)ccc2Oc2ccccc2)c1`, the inhibitory constant (Ki) in data set [1] was above 1000 nM; at Translocator protein [3], 0.16 nM. Further, the logD in data set [2] came to 3.65.

Regarding `CC(=O)Nc1cc(F)ccc1Oc1ccccc1`, the half-maximal inhibitory concentration (IC50) (commonly the concentration needed to halve the response being measured) in [10] is above 10000 nM; on Translocator protein [11] it was “Not Active”.

With `COc1ccc(OCCOS(=O)(=O)c2ccc(C)cc2)c(CN(C(C)=O)c2cc(F)ccc2Oc2ccccc2)c1`, the Ki is above 1000 nM in data set [1] and 18.1 nM on Translocator protein [3]. In addition, the pH-dependent lipophilicity (logD) in data set [2] is 4.65.

`COc1ccc(OCCF)c(CN(C(C)=O)c2cc(F)ccc2Oc2ccccc2)c1`: the Radioactivity level is on record as above 5% in the data set filed under Mus musculus [4]; below 4.9% in the data set filed under Mus musculus [12]; above 5% in the data set listed under Mus musculus [5]; above 5% in the data set listed under Mus musculus [6]; above 5% in the data set filed under Mus musculus [9]. For the same compound, the Activity result in the data set filed under Mus musculus [7] is on record as “Not Active”; in the data set filed under Mus musculus [13], “Partially active”. The T1/2 in [8] came out at 1.83 h. The Ki was above 1000 nM in data set [1] and 0.078 nM at Translocator protein [3]. In data set [2], this compound registered a logD of 3.81.
